Measured values taken from ChEMBL document CHEMBL4138092, “Antibacterial activity and mechanism of action of the benzazole acrylonitrile-based compounds: In vitro, spectroscopic, and docking studies” (2017).
Converted amounts (≈) assume the structure as drawn. Each block holds one compound with its values, some of them ahead of it. The source made the active and inactive calls. The rule behind the calls is not given here.

How the values were obtained:
Escherichia coli [1] = assay: Antibacterial activity against Escherichia coli ATCC 25922 after 24 hrs by agar well diffusion method; type: functional; details: ATCC 25922, 24 h
Bacillus spizizenii [2] = assay: Antibacterial activity against Bacillus subtilis ATCC 6633 after 24 hrs by agar well diffusion method; type: functional; details: ATCC 6633, 24 h
Escherichia coli [3] = assay: Antibacterial activity against Escherichia coli ATCC 25922 after 24 to 48 hrs by agar well diffusion method; type: functional
Procedure, shortened: (§1)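 Mueller Hinton agar plates spread with bacteria (10⁶ cells/ml). Wells were filled with 50 µl of compound and incubated at 37 °C for 24–48 h. The inhibition zone diameter (mm) was measured with a transparent scale. Amoxicillin 5.0 mg/ml at 50 µl/well served as the positive control.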

Staphylococcus aureus [4] = assay: Antibacterial activity against Staphylococcus aureus ATCC 25923 after 24 hrs by agar well diffusion method; type: functional; details: ATCC 25923, 24 h
Staphylococcus aureus [5] = assay: Antibacterial activity against Staphylococcus aureus ATCC 25923 after 24 to 48 hrs by agar well diffusion method; type: functional; procedure, shortened: as §1
Bacillus spizizenii [6] = assay: Antibacterial activity against Bacillus subtilis ATCC 6633 after 24 to 48 hrs by agar well diffusion method; type: functional; procedure, shortened: as §1
Pseudomonas aeruginosa [7] = assay: Antibacterial activity against Pseudomonas aeruginosa ATCC 27853 after 24 hrs by agar well diffusion method; type: functional; details: ATCC 27853, 24 h
Pseudomonas aeruginosa [8] = assay: Antibacterial activity against Pseudomonas aeruginosa ATCC 27853 after 24 to 48 hrs by agar well diffusion method; type: functional; procedure, shortened: as §1
[9] = system: Bifidobacterium longum subsp. infantis; assay: Inhibition of beta-lactamase in Bifidobacterium infantis assessed as potentiation of amoxicillin induced antibacterial activity by measuring amoxicillin MIC after 24 hrs by agar well diffusion method (reference value: 1.5 ug/ml)
Procedure, shortened: (§2)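 Amoxicillin (1.0 µg/ml) was combined with test compound and diluted to 100, 80, 60, 40, 10 and 5%. The mixtures were serially diluted in sterile water, and 100 µl was added to 900 µl nutrient broth. Tubes were inoculated with 10 µl of 10⁵ cells/ml and held 24 h at 37±1 °C. Growth/no growth was scored visually. Controls were bacteria in broth alone and sterile broth alone.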

[10] = molecular target: Beta-lactamase (Staphylococcus aureus) (UniProt P00807); assay: Inhibition of beta-lactamase in Staphylococcus aureus ATCC 25923 assessed as potentiation of amoxicillin induced antibacterial activity by measuring amoxicillin MIC after 24 hrs by agar well diffusion method (reference value: 1.5 ug/ml); procedure, shortened: as §2
[11] = molecular target: Beta-lactamase (Pseudomonas aeruginosa) (UniProt Q8RL90); assay: Inhibition of beta-lactamase in Pseudomonas aeruginosa ATCC 27853 assessed as potentiation of amoxicillin induced antibacterial activity after 24 hrs by agar well diffusion method; procedure, shortened: as §2
[12] = system: Escherichia coli ATCC 25922; assay: Inhibition of beta-lactamase in Escherichia coli ATCC 25922 assessed as potentiation of amoxicillin induced antibacterial activity at 5% amoxicillin to compound dilution after 24 hrs by agar well diffusion method; procedure, shortened: as §2
[13] = system: Escherichia coli ATCC 25922; assay: Inhibition of beta-lactamase in Escherichia coli ATCC 25922 assessed as potentiation of amoxicillin induced antibacterial activity at 10 to 100% amoxicillin to compound dilution after 24 hrs by agar well diffusion method; procedure, shortened: as §2
[14] = molecular target: Beta-lactamase (Escherichia coli) (UniProt Q53TY8); assay: Binding affinity to Escherichia coli beta-lactamase in phosphate buffer at pH 7.4 at 6 10^-5M by CD spectral analysis
Procedure, shortened: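 Successive additions of compound (6 × 10^-5 M) were made to 1.0 mL β-lactamase in phosphate buffer pH 7.4. CD spectra were recorded at 25 °C over 200–700 nm, scan speed 50 nm/min, bandwidth 1 nm.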

Bifidobacterium longum = assay: Antibacterial activity against Bifidobacterium infantis after 24 hrs by agar well diffusion method; type: functional, Bifidobacterium longum subsp. infantis
[15] = molecular target: Beta-lactamase (Pseudomonas aeruginosa) (UniProt Q79MP6); assay: Inhibition of beta-lactamase in Pseudomonas aeruginosa ATCC 27853 assessed as potentiation of amoxicillin induced antibacterial activity by measuring amoxicillin MIC after 24 hrs by agar well diffusion method (reference value: 1 ug/ml); procedure, shortened: as §2
[16] = system: Bifidobacterium longum subsp. infantis; assay: Inhibition of beta-lactamase in Bifidobacterium infantis assessed as potentiation of amoxicillin induced antibacterial activity after 24 hrs by agar well diffusion method; procedure, shortened: as §2
[17] = system: Escherichia coli ATCC 25922; assay: Inhibition of beta-lactamase in Escherichia coli ATCC 25922 assessed as potentiation of amoxicillin induced antibacterial activity after 24 hrs by agar well diffusion method; procedure, shortened: as §2
[18] = molecular target: Beta-lactamase (Pseudomonas aeruginosa) (UniProt Q8RL90); assay: Inhibition of beta-lactamase in Pseudomonas aeruginosa ATCC 27853 assessed as potentiation of amoxicillin induced antibacterial activity at 5% amoxicillin to compound dilution after 24 hrs by agar well diffusion method; procedure, shortened: as §2
Escherichia coli [19] = assay: Induction of morphological changes in Escherichia coli ATCC 25922 assessed as cell crack at 0.2 ppm after 2 hrs by uranyl acetate staining based transmission electron microscopic analysis; type: functional, organism-based
Procedure, shortened: (§3)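 E. coli was exposed for 2 h, alongside untreated controls processed identically. Pellets were fixed in Karnovsky's fixative (2% paraformaldehyde, 2.5% glutaraldehyde) for 3–4 h at 25 °C, then washed in 0.1 M phosphate pH 7.2. Cells were adsorbed onto formvar-carbon copper grids and stained 5 min in […] aqueous uranyl acetate. Grids were imaged by TEM at 80 kV.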

[20] = molecular target: Beta-lactamase (Staphylococcus aureus) (UniProt P00807); assay: Inhibition of beta-lactamase in Staphylococcus aureus ATCC 25923 assessed as potentiation of amoxicillin induced antibacterial activity after 24 hrs by agar well diffusion method; procedure, shortened: as §2
[21] = molecular target: Beta-lactamase (Staphylococcus aureus) (UniProt P00807); assay: Inhibition of beta-lactamase in Staphylococcus aureus ATCC 25923 assessed as potentiation of amoxicillin induced antibacterial activity at 10 to 100% amoxicillin to compound dilution after 24 hrs by agar well diffusion method; procedure, shortened: as §2
[22] = system: Bifidobacterium longum subsp. infantis; assay: Inhibition of beta-lactamase in Bifidobacterium infantis assessed as potentiation of amoxicillin induced antibacterial activity at 10 to 100% amoxicillin to compound dilution after 24 hrs by agar well diffusion method; procedure, shortened: as §2
[23] = molecular target: Beta-lactamase (Escherichia coli) (UniProt Q53TY8); assay: Binding affinity to Escherichia coli beta-lactamase in phosphate buffer at pH 7.4 at 6 10^-5M after 3 mins by UV-vis spectroscopic analysis
Procedure, shortened: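 Compound at 6 × 10^-5 M in 0.01 M phosphate buffer pH 7.4 was titrated with 10 µl aliquots of 1 × 10^-6 M β-lactamase. Absorbance spectra were recorded at 200–700 nm after 3 min equilibration per addition, continuing until no further change (saturation).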

[24] = system: Bifidobacterium longum subsp. infantis; assay: Inhibition of beta-lactamase in Bifidobacterium infantis assessed as potentiation of amoxicillin induced antibacterial activity at 5% amoxicillin to compound dilution after 24 hrs by agar well diffusion method; procedure, shortened: as §2
[25] = molecular target: Beta-lactamase (Escherichia coli) (UniProt Q53TY8); assay: Binding affinity to Escherichia coli beta-lactamase in phosphate buffer at pH 7.4 at 6 10^-5M after 3 mins by fluorescence titration analysis
Procedure, shortened: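 Fixed compound concentration in phosphate buffer pH 7.4, titrated with 10 µl additions of 1 × 10^-6 M β-lactamase. Excitation was 280 or 290 nm depending on compound, with emission scanned 300–600 nm and slits 5–10 nm. Readings followed 3 min equilibration per addition in a 1 cm quartz cell, continuing to saturation.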

[26] = molecular target: Beta-lactamase (Staphylococcus aureus) (UniProt P00807); assay: Inhibition of beta-lactamase in Staphylococcus aureus ATCC 25923 assessed as potentiation of amoxicillin induced antibacterial activity at 5% amoxicillin to compound dilution after 24 hrs by agar well diffusion method; procedure, shortened: as §2
[27] = molecular target: Beta-lactamase (Pseudomonas aeruginosa) (UniProt Q79MP6); assay: Inhibition of beta-lactamase in Pseudomonas aeruginosa ATCC 27853 assessed as potentiation of amoxicillin induced antibacterial activity at 10 to 100% amoxicillin to compound dilution after 24 hrs by agar well diffusion method; procedure, shortened: as §2
Escherichia coli [28] = assay: Induction of morphological changes in Escherichia coli ATCC 25922 assessed as cell rupture at 0.2 ppm after 2 hrs by uranyl acetate staining based transmission electron microscopic analysis; type: functional, organism-based; procedure, shortened: as §3
[29] = system: Escherichia coli ATCC 25922; assay: Inhibition of beta-lactamase in Escherichia coli ATCC 25922 assessed as potentiation of amoxicillin induced antibacterial activity by measuring amoxicillin MIC after 24 hrs by agar well diffusion method (reference value: 1.5 ug/ml); procedure, shortened: as §2
Escherichia coli [30] = assay: Induction of morphological changes in Escherichia coli ATCC 25922 assessed as cell damage at 0.2 ppm after 2 hrs by uranyl acetate staining based transmission electron microscopic analysis; type: functional, organism-based; procedure, shortened: as §3

SMILES: N#C/C(=C\c1cnc(NCc2ccccc2)nc1)c1nc2ccccc2[nH]1
MIC (Escherichia coli [1]): 18 µg/mL (≈ 51.1 µM)
MIC (Bacillus spizizenii [2]): 25 µg/mL (≈ 70.9 µM)
inhibition zone (IZ) (Escherichia coli [3]): 45 mm
MIC (Staphylococcus aureus [4]): 18 µg/mL (≈ 51.1 µM)
inhibition zone (IZ) (Staphylococcus aureus [5]): 35 mm
inhibition zone (IZ) (Bacillus spizizenii [6]): 40 mm
MIC (Pseudomonas aeruginosa [7]): 18 µg/mL (≈ 51.1 µM)
inhibition zone (IZ) (Pseudomonas aeruginosa [8]): 30 mm

SMILES: N#C/C(=C\c1cnc(N2CCOCC2)nc1)c1nc2ccccc2s1
MIC (Escherichia coli [1]): 35.8 µg/mL (≈ 102 µM)
MIC (Bacillus spizizenii [2]): 50 µg/mL (≈ 143 µM)
inhibition zone (IZ) (Escherichia coli [3]): 40 mm
MIC (Staphylococcus aureus [4]): 27.8 µg/mL (≈ 79.6 µM)
inhibition zone (IZ) (Staphylococcus aureus [5]): 32 mm
inhibition zone (IZ) (Bacillus spizizenii [6]): 39 mm
MIC (Pseudomonas aeruginosa [7]): 35.8 µg/mL (≈ 102 µM)
inhibition zone (IZ) (Pseudomonas aeruginosa [8]): 30 mm

Now those with a lower MIC (Escherichia coli [1]), led by results:

MIC (Escherichia coli [1]): 11.1 µg/mL (≈ 28.5 µM)
MIC (Bacillus spizizenii [2]): 20 µg/mL (≈ 51.3 µM)
MIC (Staphylococcus aureus [4]): 11.1 µg/mL (≈ 28.5 µM)
MIC (Pseudomonas aeruginosa [7]): 11.1 µg/mL (≈ 28.5 µM)
SMILES: N#C/C(=C\c1cnc(Nc2ccc(Cl)cc2)nc1)c1nc2ccccc2s1
inhibition zone (IZ) (Escherichia coli [3]): 40 mm
inhibition zone (IZ) (Staphylococcus aureus [5]): 30 mm
inhibition zone (IZ) (Bacillus spizizenii [6]): 35 mm
inhibition zone (IZ) (Pseudomonas aeruginosa [8]): 30 mm

MIC (Escherichia coli [1]): 1.5 µg/mL (≈ 4.1 µM)
MIC (Bacillus spizizenii [2]): 1.5 µg/mL (≈ 4.1 µM)
MIC (Bifidobacterium longum): 1.5 µg/mL (≈ 4.1 µM)
MIC (Staphylococcus aureus [4]): 1.5 µg/mL (≈ 4.1 µM)
MIC (Pseudomonas aeruginosa [7]): 1 µg/mL (≈ 2.74 µM)
SMILES: CC1(C)S[C@@H]2[C@H](NC(=O)[C@H](N)c3ccc(O)cc3)C(=O)N2[C@H]1C(=O)O [AMOXICILLIN]
inhibition zone (IZ) (Escherichia coli [3]): 21 mm
inhibition zone (IZ) (Staphylococcus aureus [5]): 25 mm
inhibition zone (IZ) (Bacillus spizizenii [6]): 14 mm
inhibition zone (IZ) (Pseudomonas aeruginosa [8]): 24 mm

MIC (Escherichia coli [1]): 1 µg/mL (≈ 3.4 µM)
MIC [9]: 0.1 µg/mL
MIC [10]: 0.8 µg/mL
fractional inhibitory concentration index (FICI) [11]: 0.2
inhibition [12]: inactive
MIC (Bacillus spizizenii [2]): 8 µg/mL (≈ 27.2 µM)
inhibition [13]: Active
Activity [14]: Active
MIC (Bifidobacterium longum): 1 µg/mL (≈ 3.4 µM)
MIC [15]: 0.8 µg/mL
fractional inhibitory concentration index (FICI) [16]: 0.2
fractional inhibitory concentration index (FICI) [17]: 0.2
MIC (Staphylococcus aureus [4]): 8 µg/mL (≈ 27.2 µM)
inhibition [18]: inactive
fractional inhibitory concentration index (FICI) [20]: 0.2
inhibition [21]: Active
inhibition [22]: Active
MIC (Pseudomonas aeruginosa [7]): 1 µg/mL (≈ 3.4 µM)
Activity [23]: Active
inhibition [24]: inactive
Activity [25]: Active
inhibition [26]: inactive
inhibition [27]: Active
MIC [29]: 0.1 µg/mL
SMILES: N#C/C(=C\c1cnc(N)nc1N)c1nc2ccccc2s1
inhibition zone (IZ) (Escherichia coli [3]): 47 mm
Activity (Escherichia coli [19]): Active
inhibition zone (IZ) (Staphylococcus aureus [5]): 32 mm
inhibition zone (IZ) (Bacillus spizizenii [6]): 40 mm
inhibition zone (IZ) (Pseudomonas aeruginosa [8]): 28 mm
Activity (Escherichia coli [28]): Active
Activity (Escherichia coli [30]): Active
